The target in data set [1] is T1, Human immunodeficiency virus type 1 protease (Human immunodeficiency virus 1, UniProt Q72874). Nature of the data set: Inhibition of wild type HIV1 protease. The essentials:
(§1)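 Recombinant HIV-1 protease (wild-type or mutant) assayed fluorometrically with substrate DABCYL-γ-abu-Ser-Gln-Asn-Tyr-Pro-Ile-Val-Gln-EDANS (emission 490 nm). Conditions: 100 mM sodium acetate, 1 mM EDTA, 1 M NaCl, pH 4.7, 30 °C, 3% v/v DMSO final. Typically 7.5 nM enzyme and 5.2 µM substrate.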

Data set [2] is described as follows: Stability in presence of 20% fetal calf serum. The data set is classed as ADME. Particulars: cattle. The essentials:
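Compound incubated in RPMI medium containing 20% fetal calf serum at 37 °C for up to 2 days. Incubation stopped with ethanol, mixture chilled to 4 °C and centrifuged, and clear supernatant analysed by RP-HPLC. Half-life from least-squares linear regression of log[I] versus time, using at least five points.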

Data set [3] concerns the target T1, Human immunodeficiency virus type 1 protease. The experiment in a line: Inhibition of wild type HIV1 protease dimerization. The essentials:
as §1

In data set [4] the target is Human immunodeficiency virus type 1 protease (Human immunodeficiency virus 1) (UniProt Q72874). Nature of the data set: Inhibition of wild type HIV1 protease at 5 uM. The essentials:
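Recombinant wild-type HIV-1 protease (7.5 nM) was run with fluorogenic substrate DABCYL-γ-abu-Ser-Gln-Asn-Tyr-Pro-Ile-Val-Gln-EDANS (5.2 µM) in 100 mM sodium acetate, 1 mM EDTA, 1 M NaCl, pH 4.7, 30 °C. DMSO was kept at 3% v/v final. Emission was read at 490 nm. Percent inhibition was measured at 5 µM compound.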

The target is the same in data set [5]. Nature of the data set: Inhibition of wild type HIV1 protease dimerization at 5 uM.
The target of data set [6] is T1, Human immunodeficiency virus type 1 protease. Nature of the data set: Inhibition of dimerization of HIV1 protease ANAM-11 mutant. An outline of the steps:
as §1

Data set [7] addresses Human immunodeficiency virus type 1 protease (Human immunodeficiency virus 1, UniProt Q72874, V82A). Nature of the data set: Inhibition of dimerization of HIV1 protease V82A mutant. An outline of the steps: as §1
Data set [8] has as its target T1, Human immunodeficiency virus type 1 protease. Nature of the data set: Inhibition of dimerization of HIV1 protease MDR-HM mutant. The essentials:
as §1

The target of data set [9] is Human immunodeficiency virus type 1 protease (Human immunodeficiency virus 1, UniProt Q72874, D30N). The experiment in a line: Inhibition of dimerization of HIV1 protease D30N mutant. The essentials:
as §1

Data set [10] addresses Human immunodeficiency virus type 1 protease (Human immunodeficiency virus 1, UniProt Q72874, G48V/L90M). The experiment in a line: Inhibition of dimerization of HIV1 protease G48V/L90M mutant. The essentials:
as §1

Data set [11] addresses T1, Human immunodeficiency virus type 1 protease. Nature of the data set: Inhibition of dimerization of HIV1 protease […] mutant. The essentials: as §1

Molecules are shown by their SMILES.

Broadly, the Ki is a dissociation constant, usually derived from enzyme kinetics or from competition with a known ligand. Read a low Ki as higher affinity. On to `CC[C@H](C)[C@H](NC(=O)Cn1c(C)ccc(NC(=O)CCCOc2ccc3ccc(OCCCC(=O)N[C@H](C(=O)N[C@H](CC(C)C)C(=O)N[C@H](C(=O)OC)C(C)C)C(C)C)cc3c2)c1=O)C(=O)N[C@H](C(N)=O)[C@@H](C)O`, for which the Ki in [1] came out at 9700 nM.
In general, half-life refers to the time needed for the level to fall by half in the phase considered. For the molecule `COC(=O)[C@@H](NC(=O)[C@H](CC(C)C)NC(=O)[C@@H](NC(=O)CCCOc1ccc2ccc(OCCCC(=O)N[C@H](C(=O)N[C@@H](CC(C)C)C(=O)N[C@H](C(=O)OC)C(C)C)C(C)C)cc2c1)C(C)C)C(C)C`, in [2], the half-life is 28 h.
In the case of `COC(=O)[C@@H](NC(=O)[C@H](CC(C)C)NC(=O)[C@@H](NC(=O)CCCOc1ccc2ccc(OCCCC(=O)N[C@H](C(=O)Nc3cccn(CC(N)=O)c3=O)C(C)C)cc2c1)C(C)C)C(C)C`, in data set [2], the half-life was 41 h.
In data set [3], `COC(=O)[C@@H](NC(=O)[C@H](CC(C)C)NC(=O)[C@@H](NC(=O)CCCOc1ccc2ccc(OCCCC(=O)N[C@H](C(=O)NNC(=O)c3cc(NC(C)=O)ccc3OC)C(C)C)cc2c1)C(C)C)C(C)C` displayed a Ki of 200 nM.
As a reminder, the inhibition is the relative decrease from the control value, in per cent. Read a high inhibition as a strong effect. `COC(=O)[C@@H](NC(=O)[C@H](CC(C)C)NC(=O)[C@@H](NC(=O)CCCOc1ccc2ccc(OCCCC(=O)NNC(=O)c3cc(N)ccc3OC)cc2c1)C(C)C)C(C)C`: the inhibition in [4] and in [5] was 28% throughout.
Take `COC(=O)[C@@H](NC(=O)[C@@H](CC(C)C)NC(=O)[C@@H](NC(=O)CCCOc1ccc2ccc(OCCCC(=O)NC(C(=O)Nc3cccn(CC(N)=O)c3=O)C(C)C)cc2c1)C(C)C)C(C)C` (some centres undefined): the Ki was 200 nM in [6]; 240 nM in data set [7]; 4800 nM in [8]; 400 nM in data set [3]; 500 nM in data set [9]; 500 nM in data set [10]. This molecule also showed a Ki in data set [11] of 100 nM.
In data set [1], `COC(=O)[C@@H](NC(=O)[C@@H](CC(C)C)NC(=O)[C@@H](NC(=O)CCCOc1ccc2ccc(OCCCC(=O)Nc3ccc(C)n(CC(=O)Nc4ccc(C)n(CC(=O)OC(C)(C)C)c4=O)c3=O)cc2c1)C(C)C)C(C)C` showed a Ki of 8400 nM.

Values taken from ChEMBL document CHEMBL1137412, “Molecular tongs containing amino acid mimetic fragments: new inhibitors of wild-type and mutated HIV-1 protease dimerization” (J Med Chem, 2006).
